Experimental data taken from ChEMBL document CHEMBL3244044, “Synthesis and antitumor activity of halogen-substituted 4-(3,3-dimethyl-1-triazeno)quinolines” (J Med Chem, 1978).

Tests used:
Mus musculus [1] = experiment: Toxicity in mouse L1210 cells allografted mouse at 30 mg/kg, ip qd for 9 days; assay type: organism-based; set-up: dose 30 mg/kg, route intraperitoneal; settings: in vivo, 216 h
How it was run: (§1)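 Groups of five to ten mice were inoculated ip with about 10^6 L1210 cells and dosed once daily for 9 consecutive days beginning 24 h post-implantation. Toxicity was taken as the average body weight change at the end of drug treatment.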

P388 [2] = experiment: Antitumor activity against mouse P388 cells allografted mouse assessed as host survival at 30 mg/kg, ip qd for 9 days relative to control; assay type: functional; settings: route intraperitoneal
How it was run: (§2)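 NCI protocol: groups of five to ten mice inoculated ip with approximately 10^6 P-388 or L1210 cells. Drug given over a range of dose levels starting 24 h after implantation, once daily for 9 consecutive days. Survival expressed as %T/C = (average survival of treated)/(average survival of control) × 100.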

Mus musculus [3] = experiment: Toxicity in mouse P388 cells allografted mouse at 30 mg/kg, ip qd for 9 days; assay type: organism-based; set-up: dose 30 mg/kg, route intraperitoneal; settings: in vivo, 216 h
How it was run: (§3)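 NCI protocol. Groups of five to ten mice were inoculated intraperitoneally with about 10^6 tumor cells. Drug was given ip once daily for 9 consecutive days, starting 24 h after tumor implantation, over a range of dose levels. Toxicity was read as the average body weight change at the end of drug treatment.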

L1210 [4] = experiment: Antitumor activity against mouse L1210 cells allografted mouse assessed as host survival at 30 mg/kg, ip qd for 9 days relative to control; assay type: functional; settings: route intraperitoneal; how it was run: as §2
Mus musculus [5] = experiment: Toxicity in mouse L1210 cells allografted mouse at 40 mg/kg, ip qd for 9 days; assay type: organism-based; set-up: dose 40 mg/kg, route intraperitoneal; settings: in vivo, 216 h; how it was run: as §1
Mus musculus [6] = experiment: Toxicity in mouse B16 cells allografted mouse at 18 mg/kg, ip qd for 9 days; assay type: organism-based; set-up: dose 18 mg/kg, route intraperitoneal; settings: in vivo, 216 h
How it was run: (§4)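 Mice bearing B16 melanoma, dosed ip once daily for 9 days from 24 h after tumor implantation. Toxicity is recorded as the average body weight change at the end of drug treatment.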

[7] = Binding affinity to synthetic melanin at 5.8 mg/100 mL after 15 mins by UV-spectroscopic analysis; assay type: physicochemical; settings: 0.25 h
How it was run: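 Synthetic melanin was made from DL-Dopa with tyrosinase in 0.1 M phosphate pH 6.6 at 37 °C for 4 h. Melanin suspension (1.1 mg dry weight) was mixed with phosphate buffer (0.05 M, pH 6.4, 5% Me2SO), water, and 1 mL of drug solution (5.8 mg/100 mL). The mixture was shaken 15 min at room temperature and filtered. Unbound drug in the filtrate was measured by UV against a drug-free blank.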

B16 [8] = experiment: Antitumor activity against mouse B16 cells allografted mouse assessed as host survival at 18 mg/kg, ip qd for 9 days relative to control; assay type: functional; settings: route intraperitoneal
How it was run: (§5)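 B16 melanoma-bearing mice given drug ip once daily for 9 days, starting 24 h after tumor implantation. Read-out is average survival in days, expressed as %T/C = (average survival of treated mice)/(average survival of control mice) × 100.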

B16 [9] = experiment: Antitumor activity against mouse B16 cells allografted mouse assessed as host survival at 30 mg/kg, ip qd for 9 days relative to control; assay type: functional; settings: route intraperitoneal; how it was run: as §5
B16 [10] = experiment: Antitumor activity against mouse B16 cells allografted mouse assessed as host survival at 50 mg/kg, ip qd for 9 days relative to control; assay type: functional; settings: route intraperitoneal; how it was run: as §5
P388 [11] = experiment: Antitumor activity against mouse P388 cells allografted mouse assessed as host survival at 20 mg/kg, ip qd for 9 days relative to control; assay type: functional; settings: route intraperitoneal; how it was run: as §2
L1210 [12] = experiment: Antitumor activity against mouse L1210 cells allografted mouse assessed as host survival at 40 mg/kg, ip qd for 9 days relative to control; assay type: functional; settings: route intraperitoneal; how it was run: as §2
Mus musculus [13] = experiment: Toxicity in mouse B16 cells allografted mouse at 50 mg/kg, ip qd for 9 days; assay type: organism-based; set-up: dose 50 mg/kg, route intraperitoneal; settings: in vivo, 216 h; how it was run: as §4
Mus musculus [14] = experiment: Toxicity in mouse B16 cells allografted mouse at 30 mg/kg, ip qd for 9 days; assay type: organism-based; set-up: dose 30 mg/kg, route intraperitoneal; settings: in vivo, 216 h; how it was run: as §4
Mus musculus [15] = experiment: Toxicity in mouse P388 cells allografted mouse at 20 mg/kg, ip qd for 9 days; assay type: organism-based; set-up: dose 20 mg/kg, route intraperitoneal; settings: in vivo, 216 h; how it was run: as §3
P388 [16] = experiment: Antitumor activity against mouse P388 cells allografted mouse assessed as host survival at 50 mg/kg, ip qd for 9 days relative to control; assay type: functional; settings: route intraperitoneal; how it was run: as §2
P388 [17] = experiment: Antitumor activity against mouse P388 cells allografted mouse assessed as host survival at 40 mg/kg, ip qd for 9 days relative to control; assay type: functional; settings: route intraperitoneal; how it was run: as §2
Mus musculus [18] = experiment: Toxicity in mouse P388 cells allografted mouse at 50 mg/kg, ip qd for 9 days; assay type: organism-based; set-up: dose 50 mg/kg, route intraperitoneal; settings: in vivo, 216 h; how it was run: as §3
Mus musculus [19] = experiment: Toxicity in mouse P388 cells allografted mouse at 40 mg/kg, ip qd for 9 days; assay type: organism-based; set-up: dose 40 mg/kg, route intraperitoneal; settings: in vivo, 216 h; how it was run: as §3
Mus musculus [20] = experiment: Toxicity in mouse B16 cells allografted mouse at 66.7 mg/kg, ip qd for 9 days; assay type: organism-based; set-up: dose 66.7 mg/kg, route intraperitoneal; settings: in vivo, 216 h; how it was run: as §4
B16 [21] = experiment: Antitumor activity against mouse B16 cells allografted mouse assessed as host survival at 66.7 mg/kg, ip qd for 9 days relative to control; assay type: functional; settings: route intraperitoneal; how it was run: as §5
B16 [22] = experiment: Antitumor activity against mouse B16 cells allografted mouse assessed as host survival at 24 mg/kg, ip qd for 9 days relative to control; assay type: functional; settings: route intraperitoneal; how it was run: as §5
B16 [23] = experiment: Antitumor activity against mouse B16 cells allografted mouse assessed as host survival at 40 mg/kg, ip qd for 9 days relative to control; assay type: functional; settings: route intraperitoneal; how it was run: as §5
Mus musculus [24] = experiment: Toxicity in mouse B16 cells allografted mouse at 24 mg/kg, ip qd for 9 days; assay type: organism-based; set-up: dose 24 mg/kg, route intraperitoneal; settings: in vivo, 216 h; how it was run: as §4
Mus musculus [25] = experiment: Toxicity in mouse B16 cells allografted mouse at 40 mg/kg, ip qd for 9 days; assay type: organism-based; set-up: dose 40 mg/kg, route intraperitoneal; settings: in vivo, 216 h; how it was run: as §4
P388 [26] = experiment: Antitumor activity against mouse P388 cells allografted mouse assessed as host survival at 80 mg/kg, ip qd for 9 days relative to control; assay type: functional; settings: route intraperitoneal; how it was run: as §2
P388 [27] = experiment: Antitumor activity against mouse P388 cells allografted mouse assessed as host survival at 60 mg/kg, ip qd for 9 days relative to control; assay type: functional; settings: route intraperitoneal; how it was run: as §2
Mus musculus [28] = experiment: Toxicity in mouse L1210 cells allografted mouse at 70 mg/kg, ip qd for 9 days; assay type: organism-based; set-up: dose 70 mg/kg, route intraperitoneal; settings: in vivo, 216 h; how it was run: as §1
Mus musculus [29] = experiment: Toxicity in mouse L1210 cells allografted mouse at 80 mg/kg, ip qd for 9 days; assay type: organism-based; set-up: dose 80 mg/kg, route intraperitoneal; settings: in vivo, 216 h; how it was run: as §3
Mus musculus [30] = experiment: Toxicity in mouse P388 cells allografted mouse at 80 mg/kg, ip qd for 9 days; assay type: organism-based; set-up: dose 80 mg/kg, route intraperitoneal; settings: in vivo, 216 h; how it was run: as §3
Mus musculus [31] = experiment: Toxicity in mouse L1210 cells allografted mouse at 90 mg/kg, ip qd for 9 days; assay type: organism-based; set-up: dose 90 mg/kg, route intraperitoneal; settings: in vivo, 216 h; how it was run: as §3
L1210 [32] = experiment: Antitumor activity against mouse L1210 cells allografted mouse assessed as host survival at 90 mg/kg, ip qd for 9 days relative to control; assay type: functional; settings: route intraperitoneal; how it was run: as §2
Mus musculus [33] = experiment: Toxicity in mouse P388 cells allografted mouse at 60 mg/kg, ip qd for 9 days; assay type: organism-based; set-up: dose 60 mg/kg, route intraperitoneal; settings: in vivo, 216 h; how it was run: as §3
L1210 [34] = experiment: Antitumor activity against mouse L1210 cells allografted mouse assessed as host survival at 80 mg/kg, ip qd for 9 days relative to control; assay type: functional; settings: route intraperitoneal; how it was run: as §2
L1210 [35] = experiment: Antitumor activity against mouse L1210 cells allografted mouse assessed as host survival at 70 mg/kg, ip qd for 9 days relative to control; assay type: functional; settings: route intraperitoneal; how it was run: as §2

Row | SMILES | Activity (Mus musculus [1]) | T/C (P388 [2]) | Activity (Mus musculus [3]) | T/C (L1210 [4]) | Activity (Mus musculus [5]) | Activity [7] | T/C (P388 [11]) | T/C (L1210 [12]) | Activity (Mus musculus [15]) | T/C (P388 [16]) | T/C (P388 [17]) | Activity (Mus musculus [18]) | Activity (Mus musculus [19]) | also measured
1 | CN(C)/N=N\c1ccnc2c(Cl)cccc12 | 0% | 167% | -15% | 165% | -4.9% | 56.4% | 172% | 155% | -2.1% |  |  |  |  | Activity (Mus musculus [6]): -0.3%; Survival (B16 [8]): 21.6 days; T/C (B16 [8]): 103%; Survival (B16 [9]): 21.3 days; T/C (B16 [9]): 101%; Survival (B16 [10]): 20.8 days; T/C (B16 [10]): 99%; Activity (Mus musculus [13]): -3.9%; Activity (Mus musculus [14]): -2.9%
2 | CN(C)/N=N\c1ccnc2ccc(Br)cc12 | -1% | 127% |  | 150% | -5.8% | 55.3% | 123% | 154% | 18% | 131% | 111% | -8.9% | -3.5% | 
3 | CN(C)/N=N\c1ccnc2cc(Br)ccc12 | 10% | 133% | -2.4% | 129% | -2.8% | 57.3% |  | 141% |  | 125% | 133% | -15.1% | -8.9% | 
4 | CN(C)/N=N\c1ccnc2c(Br)cccc12 | 6.1% | 113% | 4.8% | 137% | -5.9% | 48.1% | 109% | 144% | 16% | 117% | 125% | -5% | -3.3% | Activity (Mus musculus [20]): -3.7%; Survival (B16 [21]): 21.3 days; T/C (B16 [21]): 101%; Survival (B16 [22]): 20.3 days; T/C (B16 [22]): 97%; Survival (B16 [23]): 19 days; T/C (B16 [23]): 90%; Activity (Mus musculus [24]): -1.1%; Activity (Mus musculus [25]): -3%
5 | CN(C)/N=N\c1ccnc2ccc(I)cc12 |  |  |  |  |  | 60.6% |  |  |  |  | 117% |  | 10.5% | T/C (P388 [26]): 123%; T/C (P388 [27]): 133%; Activity (Mus musculus [28]): -23.8%; Activity (Mus musculus [29]): -8.2%; Activity (Mus musculus [30]): 7.1%; Activity (Mus musculus [31]): -6.4%; T/C (L1210 [32]): 158%; Activity (Mus musculus [33]): 2.6%; T/C (L1210 [34]): 160%; T/C (L1210 [35]): 148%
